# According to ChEMBL document CHEMBL1122840, “SAR studies in the field of calcium(II) antagonists. Effect of modifications at the tetrasubstituted carbon of verapamil-like compounds” (1985):
# Species: Cavia porcellus
# Test: Heart rate of isolated guinea pig heart at dose 5 (ug/heart)
# Type: functional
# Outline: (§1)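 Rate was derived from the left ventricular pressure tracing of the perfused heart. Drug dissolved in perfusion liquid was given as a 1-min side-arm injection into the aortic inflow cannula after 30-min stabilization, at constant volume. Six preparations per compound; values expressed as mean, SE and percent of basal for each dose.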
row,SMILES,HR [beats min-1]
1,COc1ccc(CCN(C)CCC=C2c3ccccc3-c3ccccc32)cc1OC.O=C(O)C(=O)O,208
2,COc1ccc(CCN(C)CCCC2c3ccccc3-c3ccccc32)cc1OC.O=C(O)C(=O)O,149.3
3,COc1ccc(CCN(C)C/C=C/C2(C(C)C)c3ccccc3-c3ccccc32)cc1OC.O=S(=O)(O)O,176.6
4,COc1ccc(CCN(C)CCCC(C#N)(c2ccc(OC)c(OC)c2)C(C)C)cc1OC (configuration not stated) [VERAPAMIL],188
5,COc1ccc(CCN(C)CCCC2(C#N)c3ccccc3-c3ccccc32)cc1OC.[O-][Cl+3]([O-])([O-])O,194.8
6,COc1ccc(CCN(C)CCCC2(C(C)C)c3ccccc3-c3ccccc32)cc1OC.O=S(=O)(O)O,204.4

# Species: Cavia porcellus
# Test: Left ventricular pressure of isolated guinea pig heart at dose 0.005 (ug/heart)
# Type: functional, Cardiac ventricle
# Outline: (§2)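 Perfused heart, 30-min stabilization, then a 1-min constant-volume injection of drug dissolved in perfusion liquid via a side arm of the aortic inflow cannula. Six preparations per compound; mean, SE and percent of basal value were calculated for each dose.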
row,SMILES,LVP [mmHg]
1,COc1ccc(CCN(C)CCC=C2c3ccccc3-c3ccccc32)cc1OC.O=C(O)C(=O)O,53
2,COc1ccc(CCN(C)CCCC2c3ccccc3-c3ccccc32)cc1OC.O=C(O)C(=O)O,88.5
3,COc1ccc(CCN(C)C/C=C/C2(C(C)C)c3ccccc3-c3ccccc32)cc1OC.O=S(=O)(O)O,43.2
4,COc1ccc(CCN(C)CCCC(C#N)(c2ccc(OC)c(OC)c2)C(C)C)cc1OC (configuration not stated) [VERAPAMIL],25.7
5,COc1ccc(CCN(C)CCCC2(C#N)c3ccccc3-c3ccccc32)cc1OC.[O-][Cl+3]([O-])([O-])O,47.2
6,COc1ccc(CCN(C)CCCC2(C(C)C)c3ccccc3-c3ccccc32)cc1OC.O=S(=O)(O)O,38.4

# Species: Cavia porcellus
# Test: Left ventricular pressure of isolated guinea pig heart at dose 5 (ug/heart)
# Type: functional, Cardiac ventricle
# Outline: as §2
row,SMILES,LVP [mmHg]
1,COc1ccc(CCN(C)CCC=C2c3ccccc3-c3ccccc32)cc1OC.O=C(O)C(=O)O,54
2,COc1ccc(CCN(C)CCCC2c3ccccc3-c3ccccc32)cc1OC.O=C(O)C(=O)O,89.3
3,COc1ccc(CCN(C)C/C=C/C2(C(C)C)c3ccccc3-c3ccccc32)cc1OC.O=S(=O)(O)O,43.2
4,COc1ccc(CCN(C)CCCC(C#N)(c2ccc(OC)c(OC)c2)C(C)C)cc1OC (configuration not stated) [VERAPAMIL],13
5,COc1ccc(CCN(C)CCCC2(C#N)c3ccccc3-c3ccccc32)cc1OC.[O-][Cl+3]([O-])([O-])O,38.5
6,COc1ccc(CCN(C)CCCC2(C(C)C)c3ccccc3-c3ccccc32)cc1OC.O=S(=O)(O)O,36

# Species: Cavia porcellus
# Test: Coronary perfusion pressure of isolated guinea pig heart at dose 5 (ug/heart)
# Type: functional
# Outline: (§3)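 Heart perfused via an aortic inflow cannula; coronary perfusion pressure was recorded in that cannula with a pressure transducer. After 30-min stabilization, drug dissolved in perfusion liquid was injected through a side arm over 1 min, at constant volume. Six preparations per compound; mean, SE and percent of basal value were calculated for each dose.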
row,SMILES,CPP [mmHg]
1,COc1ccc(CCN(C)CCC=C2c3ccccc3-c3ccccc32)cc1OC.O=C(O)C(=O)O,51
2,COc1ccc(CCN(C)CCCC2c3ccccc3-c3ccccc32)cc1OC.O=C(O)C(=O)O,51.3
3,COc1ccc(CCN(C)C/C=C/C2(C(C)C)c3ccccc3-c3ccccc32)cc1OC.O=S(=O)(O)O,74.4
4,COc1ccc(CCN(C)CCCC(C#N)(c2ccc(OC)c(OC)c2)C(C)C)cc1OC (configuration not stated) [VERAPAMIL],48.8
5,COc1ccc(CCN(C)CCCC2(C(C)C)c3ccccc3-c3ccccc32)cc1OC.O=S(=O)(O)O,78.4

# Species: Cavia porcellus
# Test: Heart rate of isolated guinea pig heart at dose 0.05 (ug/heart)
# Type: functional
# Outline: as §1
row,SMILES,HR [beats min-1]
1,COc1ccc(CCN(C)CCC=C2c3ccccc3-c3ccccc32)cc1OC.O=C(O)C(=O)O,210
2,COc1ccc(CCN(C)CCCC2c3ccccc3-c3ccccc32)cc1OC.O=C(O)C(=O)O,150
3,COc1ccc(CCN(C)C/C=C/C2(C(C)C)c3ccccc3-c3ccccc32)cc1OC.O=S(=O)(O)O,177.8
4,COc1ccc(CCN(C)CCCC(C#N)(c2ccc(OC)c(OC)c2)C(C)C)cc1OC (configuration not stated) [VERAPAMIL],203.8
5,COc1ccc(CCN(C)CCCC2(C#N)c3ccccc3-c3ccccc32)cc1OC.[O-][Cl+3]([O-])([O-])O,208
6,COc1ccc(CCN(C)CCCC2(C(C)C)c3ccccc3-c3ccccc32)cc1OC.O=S(=O)(O)O,209

# Species: Cavia porcellus
# Test: Left ventricular pressure of isolated guinea pig heart at dose 0.05 (ug/heart)
# Type: functional, Cardiac ventricle
# Outline: as §2
row,SMILES,LVP [mmHg]
1,COc1ccc(CCN(C)CCC=C2c3ccccc3-c3ccccc32)cc1OC.O=C(O)C(=O)O,53
2,COc1ccc(CCN(C)CCCC2c3ccccc3-c3ccccc32)cc1OC.O=C(O)C(=O)O,89.5
3,COc1ccc(CCN(C)C/C=C/C2(C(C)C)c3ccccc3-c3ccccc32)cc1OC.O=S(=O)(O)O,43.2
4,COc1ccc(CCN(C)CCCC(C#N)(c2ccc(OC)c(OC)c2)C(C)C)cc1OC (configuration not stated) [VERAPAMIL],24
5,COc1ccc(CCN(C)CCCC2(C#N)c3ccccc3-c3ccccc32)cc1OC.[O-][Cl+3]([O-])([O-])O,41.8
6,COc1ccc(CCN(C)CCCC2(C(C)C)c3ccccc3-c3ccccc32)cc1OC.O=S(=O)(O)O,38

# Species: Cavia porcellus
# Test: Heart rate of isolated guinea pig heart at dose 0.005 (ug/heart)
# Type: functional
# Outline: as §1
row,SMILES,HR [beats min-1]
1,COc1ccc(CCN(C)CCC=C2c3ccccc3-c3ccccc32)cc1OC.O=C(O)C(=O)O,210
2,COc1ccc(CCN(C)CCCC2c3ccccc3-c3ccccc32)cc1OC.O=C(O)C(=O)O,150
3,COc1ccc(CCN(C)C/C=C/C2(C(C)C)c3ccccc3-c3ccccc32)cc1OC.O=S(=O)(O)O,182.6
4,COc1ccc(CCN(C)CCCC(C#N)(c2ccc(OC)c(OC)c2)C(C)C)cc1OC (configuration not stated) [VERAPAMIL],210
5,COc1ccc(CCN(C)CCCC2(C#N)c3ccccc3-c3ccccc32)cc1OC.[O-][Cl+3]([O-])([O-])O,213
6,COc1ccc(CCN(C)CCCC2(C(C)C)c3ccccc3-c3ccccc32)cc1OC.O=S(=O)(O)O,211

# Species: Cavia porcellus
# Test: Heart rate of isolated guinea pig heart at dose 0.5 (ug/heart)
# Type: functional
# Outline: as §1
row,SMILES,HR [beats min-1]
1,COc1ccc(CCN(C)CCC=C2c3ccccc3-c3ccccc32)cc1OC.O=C(O)C(=O)O,208
2,COc1ccc(CCN(C)CCCC2c3ccccc3-c3ccccc32)cc1OC.O=C(O)C(=O)O,150
3,COc1ccc(CCN(C)C/C=C/C2(C(C)C)c3ccccc3-c3ccccc32)cc1OC.O=S(=O)(O)O,180.6
4,COc1ccc(CCN(C)CCCC(C#N)(c2ccc(OC)c(OC)c2)C(C)C)cc1OC (configuration not stated) [VERAPAMIL],200.3
5,COc1ccc(CCN(C)CCCC2(C#N)c3ccccc3-c3ccccc32)cc1OC.[O-][Cl+3]([O-])([O-])O,203
6,COc1ccc(CCN(C)CCCC2(C(C)C)c3ccccc3-c3ccccc32)cc1OC.O=S(=O)(O)O,207

# Species: Cavia porcellus
# Test: Coronary perfusion pressure of isolated guinea pig heart at dose 5 ug/heart)
# Type: functional
# Outline: as §3
row,SMILES,CPP [mmHg]
1,COc1ccc(CCN(C)CCCC2(C#N)c3ccccc3-c3ccccc32)cc1OC.[O-][Cl+3]([O-])([O-])O,43.8

# Species: Cavia porcellus
# Test: Left ventricular pressure of isolated guinea pig heart at dose 0.5 (ug/heart)
# Type: functional, Cardiac ventricle
# Outline: as §2
row,SMILES,LVP [mmHg]
1,COc1ccc(CCN(C)CCC=C2c3ccccc3-c3ccccc32)cc1OC.O=C(O)C(=O)O,54
2,COc1ccc(CCN(C)CCCC2c3ccccc3-c3ccccc32)cc1OC.O=C(O)C(=O)O,91.2
3,COc1ccc(CCN(C)C/C=C/C2(C(C)C)c3ccccc3-c3ccccc32)cc1OC.O=S(=O)(O)O,44
4,COc1ccc(CCN(C)CCCC(C#N)(c2ccc(OC)c(OC)c2)C(C)C)cc1OC (configuration not stated) [VERAPAMIL],21.5
5,COc1ccc(CCN(C)CCCC2(C#N)c3ccccc3-c3ccccc32)cc1OC.[O-][Cl+3]([O-])([O-])O,38.7
6,COc1ccc(CCN(C)CCCC2(C(C)C)c3ccccc3-c3ccccc32)cc1OC.O=S(=O)(O)O,37

# Species: Cavia porcellus
# Test: Coronary perfusion pressure of isolated guinea pig heart at dose 0.05 (ug/heart)
# Type: functional
# Outline: as §3
row,SMILES,CPP [mmHg]
1,COc1ccc(CCN(C)CCC=C2c3ccccc3-c3ccccc32)cc1OC.O=C(O)C(=O)O,50
2,COc1ccc(CCN(C)CCCC2c3ccccc3-c3ccccc32)cc1OC.O=C(O)C(=O)O,52
3,COc1ccc(CCN(C)C/C=C/C2(C(C)C)c3ccccc3-c3ccccc32)cc1OC.O=S(=O)(O)O,82.4
4,COc1ccc(CCN(C)CCCC(C#N)(c2ccc(OC)c(OC)c2)C(C)C)cc1OC (configuration not stated) [VERAPAMIL],50.3
5,COc1ccc(CCN(C)CCCC2(C#N)c3ccccc3-c3ccccc32)cc1OC.[O-][Cl+3]([O-])([O-])O,45.2
6,COc1ccc(CCN(C)CCCC2(C(C)C)c3ccccc3-c3ccccc32)cc1OC.O=S(=O)(O)O,78.6

# Species: Cavia porcellus
# Test: Coronary perfusion pressure of isolated guinea pig heart at dose 0.005 (ug/heart)
# Type: functional
# Outline: as §3
row,SMILES,CPP [mmHg]
1,COc1ccc(CCN(C)CCC=C2c3ccccc3-c3ccccc32)cc1OC.O=C(O)C(=O)O,50
2,COc1ccc(CCN(C)CCCC2c3ccccc3-c3ccccc32)cc1OC.O=C(O)C(=O)O,52
3,COc1ccc(CCN(C)C/C=C/C2(C(C)C)c3ccccc3-c3ccccc32)cc1OC.O=S(=O)(O)O,83.8
4,COc1ccc(CCN(C)CCCC(C#N)(c2ccc(OC)c(OC)c2)C(C)C)cc1OC (configuration not stated) [VERAPAMIL],51.7
5,COc1ccc(CCN(C)CCCC2(C#N)c3ccccc3-c3ccccc32)cc1OC.[O-][Cl+3]([O-])([O-])O,47.7
6,COc1ccc(CCN(C)CCCC2(C(C)C)c3ccccc3-c3ccccc32)cc1OC.O=S(=O)(O)O,76.4

# Species: Cavia porcellus
# Test: Coronary perfusion pressure of isolated guinea pig heart at dose 0.5 (ug/heart)
# Type: functional
# Outline: as §3
row,SMILES,CPP [mmHg]
1,COc1ccc(CCN(C)CCC=C2c3ccccc3-c3ccccc32)cc1OC.O=C(O)C(=O)O,51
2,COc1ccc(CCN(C)CCCC2c3ccccc3-c3ccccc32)cc1OC.O=C(O)C(=O)O,56
3,COc1ccc(CCN(C)C/C=C/C2(C(C)C)c3ccccc3-c3ccccc32)cc1OC.O=S(=O)(O)O,77
4,COc1ccc(CCN(C)CCCC(C#N)(c2ccc(OC)c(OC)c2)C(C)C)cc1OC (configuration not stated) [VERAPAMIL],49.7
5,COc1ccc(CCN(C)CCCC2(C#N)c3ccccc3-c3ccccc32)cc1OC.[O-][Cl+3]([O-])([O-])O,45
6,COc1ccc(CCN(C)CCCC2(C(C)C)c3ccccc3-c3ccccc32)cc1OC.O=S(=O)(O)O,78.4
